{"source": "paper PMC7993274", "about": "(Clinical and Translational Science, 2020)", "experiment": "Treatment-emergent adverse events, SAD period", "assay_type": "in vivo, human", "summary_of_the_method": "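Double-blind, placebo-controlled study in healthy men and nonchildbearing women aged 18–55 y. The SAD period gave one fasted oral dose; the MAD period gave fed dosing q.d. for 10 days, plus a separate b.i.d. cohort. TEAEs, serious AEs and discontinuation AEs were monitored ≥28 days after the last dose. Vital signs, physical exam, 12-lead ECG, hematology, clinical chemistry and urinalysis were also recorded. Data summarized descriptively.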"}
{"smiles": "Cn1cc(-c2cn3nccc3c(-c3cnn([C@]4(CC#N)C[C@@H](C#N)C4)c3)n2)cn1", "note": "[PF‐06826647]", "values": [{"measurement": "AEs", "setting": "SAD 3 mg (n = 6)", "result": 0, "unit": "n"}, {"measurement": "AEs leading to study drug dose reduction or interruption", "setting": "SAD 3 mg (n = 6)", "result": 0, "unit": "n"}, {"measurement": "Participants with AEs", "setting": "SAD 3 mg (n = 6)", "result": "0 n (%)"}, {"measurement": "Participants with TEAEs: Alanine aminotransferase increased", "setting": "SAD 3 mg (n = 6)", "result": "0 n (%)"}, {"measurement": "Participants with TEAEs: Aspartate aminotransferase increased", "setting": "SAD 3 mg (n = 6)", "result": "0 n (%)"}, {"measurement": "Participants with TEAEs: Edema", "setting": "SAD 3 mg (n = 6)", "result": "0 n (%)"}, {"measurement": "Participants with TEAEs: Face edema", "setting": "SAD 3 mg (n = 6)", "result": "0 n (%)"}, {"measurement": "Participants with TEAEs: Gastrointestinal disorders (SOC)", "setting": "SAD 3 mg (n = 6)", "result": "0 n (%)"}, {"measurement": "Participants with TEAEs: General disorders and administration site conditions (SOC)", "setting": "SAD 3 mg (n = 6)", "result": "0 n (%)"}, {"measurement": "Participants with TEAEs: Headache", "setting": "SAD 3 mg (n = 6)", "result": "0 n (%)"}, {"measurement": "Participants with TEAEs: Injury, poisoning, and procedural complications (SOC)", "setting": "SAD 3 mg (n = 6)", "result": "0 n (%)"}, {"measurement": "Participants with TEAEs: Investigations (SOC)", "setting": "SAD 3 mg (n = 6)", "result": "0 n (%)"}, {"measurement": "Participants with TEAEs: Nausea", "setting": "SAD 3 mg (n = 6)", "result": "0 n (%)"}, {"measurement": "Participants with TEAEs: Nervous system disorders (SOC)", "setting": "SAD 3 mg (n = 6)", "result": "0 n (%)"}, {"measurement": "Participants with TEAEs: Periorbital hematoma", "setting": "SAD 3 mg (n = 6)", "result": "0 n (%)"}, {"measurement": "Participants with TEAEs: Periorbital hemorrhage", "setting": "SAD 3 mg (n = 6)", "result": "0 n (%)"}, {"measurement": "Participants with TEAEs: Peripheral swelling", "setting": "SAD 3 mg (n = 6)", "result": "0 n (%)"}, {"measurement": "Participants with TEAEs: Pruritus", "setting": "SAD 3 mg (n = 6)", "result": "0 n (%)"}, {"measurement": "Participants with TEAEs: Rash", "setting": "SAD 3 mg (n = 6)", "result": "0 n (%)"}, {"measurement": "Participants with TEAEs: Skin and subcutaneous tissue disorders (SOC)", "setting": "SAD 3 mg (n = 6)", "result": "0 n (%)"}, {"measurement": "Participants with TEAEs: Urticaria", "setting": "SAD 3 mg (n = 6)", "result": "0 n (%)"}, {"measurement": "SAEs", "setting": "SAD 3 mg (n = 6)", "result": 0, "unit": "n"}, {"measurement": "Severe AEs", "setting": "SAD 3 mg (n = 6)", "result": 0, "unit": "n"}, {"measurement": "AEs", "setting": "SAD 10 mg (n = 6)", "result": 0, "unit": "n"}, {"measurement": "AEs leading to study drug dose reduction or interruption", "setting": "SAD 10 mg (n = 6)", "result": 0, "unit": "n"}, {"measurement": "Participants with AEs", "setting": "SAD 10 mg (n = 6)", "result": "0 n (%)"}, {"measurement": "Participants with TEAEs: Alanine aminotransferase increased", "setting": "SAD 10 mg (n = 6)", "result": "0 n (%)"}, {"measurement": "Participants with TEAEs: Aspartate aminotransferase increased", "setting": "SAD 10 mg (n = 6)", "result": "0 n (%)"}, {"measurement": "Participants with TEAEs: Edema", "setting": "SAD 10 mg (n = 6)", "result": "0 n (%)"}, {"measurement": "Participants with TEAEs: Face edema", "setting": "SAD 10 mg (n = 6)", "result": "0 n (%)"}, {"measurement": "Participants with TEAEs: Gastrointestinal disorders (SOC)", "setting": "SAD 10 mg (n = 6)", "result": "0 n (%)"}, {"measurement": "Participants with TEAEs: General disorders and administration site conditions (SOC)", "setting": "SAD 10 mg (n = 6)", "result": "0 n (%)"}, {"measurement": "Participants with TEAEs: Headache", "setting": "SAD 10 mg (n = 6)", "result": "0 n (%)"}, {"measurement": "Participants with TEAEs: Injury, poisoning, and procedural complications (SOC)", "setting": "SAD 10 mg (n = 6)", "result": "0 n (%)"}, {"measurement": "Participants with TEAEs: Investigations (SOC)", "setting": "SAD 10 mg (n = 6)", "result": "0 n (%)"}, {"measurement": "Participants with TEAEs: Nausea", "setting": "SAD 10 mg (n = 6)", "result": "0 n (%)"}, {"measurement": "Participants with TEAEs: Nervous system disorders (SOC)", "setting": "SAD 10 mg (n = 6)", "result": "0 n (%)"}, {"measurement": "Participants with TEAEs: Periorbital hematoma", "setting": "SAD 10 mg (n = 6)", "result": "0 n (%)"}, {"measurement": "Participants with TEAEs: Periorbital hemorrhage", "setting": "SAD 10 mg (n = 6)", "result": "0 n (%)"}, {"measurement": "Participants with TEAEs: Peripheral swelling", "setting": "SAD 10 mg (n = 6)", "result": "0 n (%)"}, {"measurement": "Participants with TEAEs: Pruritus", "setting": "SAD 10 mg (n = 6)", "result": "0 n (%)"}, {"measurement": "Participants with TEAEs: Rash", "setting": "SAD 10 mg (n = 6)", "result": "0 n (%)"}, {"measurement": "Participants with TEAEs: Skin and subcutaneous tissue disorders (SOC)", "setting": "SAD 10 mg (n = 6)", "result": "0 n (%)"}, {"measurement": "Participants with TEAEs: Urticaria", "setting": "SAD 10 mg (n = 6)", "result": "0 n (%)"}, {"measurement": "SAEs", "setting": "SAD 10 mg (n = 6)", "result": 0, "unit": "n"}, {"measurement": "Severe AEs", "setting": "SAD 10 mg (n = 6)", "result": 0, "unit": "n"}, {"measurement": "AEs", "setting": "SAD 30 mg (n = 8)", "result": 0, "unit": "n"}, {"measurement": "AEs leading to study drug dose reduction or interruption", "setting": "SAD 30 mg (n = 8)", "result": 0, "unit": "n"}, {"measurement": "Participants with AEs", "setting": "SAD 30 mg (n = 8)", "result": "0 n (%)"}, {"measurement": "Participants with TEAEs: Alanine aminotransferase increased", "setting": "SAD 30 mg (n = 8)", "result": "0 n (%)"}, {"measurement": "Participants with TEAEs: Aspartate aminotransferase increased", "setting": "SAD 30 mg (n = 8)", "result": "0 n (%)"}, {"measurement": "Participants with TEAEs: Edema", "setting": "SAD 30 mg (n = 8)", "result": "0 n (%)"}, {"measurement": "Participants with TEAEs: Face edema", "setting": "SAD 30 mg (n = 8)", "result": "0 n (%)"}, {"measurement": "Participants with TEAEs: Gastrointestinal disorders (SOC)", "setting": "SAD 30 mg (n = 8)", "result": "0 n (%)"}, {"measurement": "Participants with TEAEs: General disorders and administration site conditions (SOC)", "setting": "SAD 30 mg (n = 8)", "result": "0 n (%)"}, {"measurement": "Participants with TEAEs: Headache", "setting": "SAD 30 mg (n = 8)", "result": "0 n (%)"}, {"measurement": "Participants with TEAEs: Injury, poisoning, and procedural complications (SOC)", "setting": "SAD 30 mg (n = 8)", "result": "0 n (%)"}, {"measurement": "Participants with TEAEs: Investigations (SOC)", "setting": "SAD 30 mg (n = 8)", "result": "0 n (%)"}, {"measurement": "Participants with TEAEs: Nausea", "setting": "SAD 30 mg (n = 8)", "result": "0 n (%)"}, {"measurement": "Participants with TEAEs: Nervous system disorders (SOC)", "setting": "SAD 30 mg (n = 8)", "result": "0 n (%)"}, {"measurement": "Participants with TEAEs: Periorbital hematoma", "setting": "SAD 30 mg (n = 8)", "result": "0 n (%)"}, {"measurement": "Participants with TEAEs: Periorbital hemorrhage", "setting": "SAD 30 mg (n = 8)", "result": "0 n (%)"}, {"measurement": "Participants with TEAEs: Peripheral swelling", "setting": "SAD 30 mg (n = 8)", "result": "0 n (%)"}, {"measurement": "Participants with TEAEs: Pruritus", "setting": "SAD 30 mg (n = 8)", "result": "0 n (%)"}, {"measurement": "Participants with TEAEs: Rash", "setting": "SAD 30 mg (n = 8)", "result": "0 n (%)"}, {"measurement": "Participants with TEAEs: Skin and subcutaneous tissue disorders (SOC)", "setting": "SAD 30 mg (n = 8)", "result": "0 n (%)"}, {"measurement": "Participants with TEAEs: Urticaria", "setting": "SAD 30 mg (n = 8)", "result": "0 n (%)"}, {"measurement": "SAEs", "setting": "SAD 30 mg (n = 8)", "result": 0, "unit": "n"}, {"measurement": "Severe AEs", "setting": "SAD 30 mg (n = 8)", "result": 0, "unit": "n"}, {"measurement": "AEs", "setting": "SAD 100 mg (n = 7)", "result": 9, "unit": "n"}, {"measurement": "AEs leading to study drug dose reduction or interruption", "setting": "SAD 100 mg (n = 7)", "result": 0, "unit": "n"}, {"measurement": "Participants with AEs", "setting": "SAD 100 mg (n = 7)", "result": "1 (14.3) n (%)"}, {"measurement": "Participants with TEAEs: Alanine aminotransferase increased", "setting": "SAD 100 mg (n = 7)", "result": "0 n (%)"}, {"measurement": "Participants with TEAEs: Aspartate aminotransferase increased", "setting": "SAD 100 mg (n = 7)", "result": "0 n (%)"}, {"measurement": "Participants with TEAEs: Edema", "setting": "SAD 100 mg (n = 7)", "result": "1 (14.3) n (%)"}, {"measurement": "Participants with TEAEs: Face edema", "setting": "SAD 100 mg (n = 7)", "result": "1 (14.3) n (%)"}, {"measurement": "Participants with TEAEs: Gastrointestinal disorders (SOC)", "setting": "SAD 100 mg (n = 7)", "result": "1 (14.3) n (%)"}, {"measurement": "Participants with TEAEs: General disorders and administration site conditions (SOC)", "setting": "SAD 100 mg (n = 7)", "result": "1 (14.3) n (%)"}, {"measurement": "Participants with TEAEs: Headache", "setting": "SAD 100 mg (n = 7)", "result": "1 (14.3) n (%)"}, {"measurement": "Participants with TEAEs: Injury, poisoning, and procedural complications (SOC)", "setting": "SAD 100 mg (n = 7)", "result": "1 (14.3) n (%)"}, {"measurement": "Participants with TEAEs: Investigations (SOC)", "setting": "SAD 100 mg (n = 7)", "result": "0 n (%)"}, {"measurement": "Participants with TEAEs: Nausea", "setting": "SAD 100 mg (n = 7)", "result": "1 (14.3) n (%)"}]}
